From ChEMBL document CHEMBL1148699, “Characterization of the intracellular mechanisms involved in the antiaggregant properties of cinnamtannin B-1 from bay wood in human platelets” (2007) come the findings set out here.

Assay [1] concerns Platelet. In words: Effect on thrombin-induced human platelet aggregation at 10 uM after 10 mins. It counts as functional. The essentials:
(§1)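 Washed human platelets (aspirin 100 µM and apyrase in PRP) suspended in HBS pH 7.45 with 1 mM Ca2+. Preincubated 10 min with 10 µM agent or DMSO vehicle, then stimulated with 0.1 U/mL thrombin at 37 °C with stirring at 1200 rpm in an aggregometer. Lag time, % rate and % aggregation read from traces; mean ± SEM of four determinations.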

For assay [2], the system named is Platelet. In words: Effect on thrombin-induced human platelet aggregation assessed as lag time at 10 uM after 10 mins. It counts as functional. The essentials:
as §1

The subject of assay [3] is Platelet. In words: Effect on rate of thrombin-induced human platelet aggregation at 10 uM after 10 mins. It counts as functional. The procedure, abridged: as §1
In assay [4] the test system is Platelet. In words: Effect on thrombin-induced human platelet aggregation assessed as lag time at 0.1 uM. It counts as functional. The procedure, abridged: (§2)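 Washed human platelets (from aspirin- and apyrase-treated PRP) in HEPES-buffered saline, pH 7.45, with 1 mM Ca2+. Preincubated 30 min with 0.1-10 µM compound (10 mM DMSO stock) or vehicle. Stimulated with 0.1 U/mL thrombin or 10 µM ADP. Read in an aggregometer at 37 °C, stirred at 1200 rpm, as lag time, % rate and % aggregation. Mean ± SEM, six determinations.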

Assay [5] relates to Platelet. In words: Effect on rate of thrombin-induced human platelet aggregation at 0.1 uM. It counts as functional. The essentials: as §2
Assay [6] deals with Platelet. In words: Effect on thrombin-induced human platelet aggregation at 0.1 uM. It counts as functional. The procedure, abridged:
as §2

Assay [7] has as its system Platelet. In words: Effect on thrombin-induced calcium mobilization in human platelets. The assay is classed as functional, cell-based. The essentials:
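Platelets loaded with 2 µM fura-2/AM for 45 min at 37 °C, 2 × 10^8 cells/mL, stirred at 37 °C. Exposed to 10 µM compound for 30 min. Ca2+-free medium with 100 µM EGTA, then 0.1 U/mL thrombin. Excitation 340/380 nm, emission 505 nm; ratio calibrated to [Ca2+]i. Peak rise above basal taken; n = 6.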

The test system of assay [8] is Platelet. The assay is described as follows: Effect on ADP-induced human platelet aggregation assessed as lag time at 10 uM. The assay is classed as functional. The procedure, abridged:
as §2

Assay [9] has as its system Platelet. In words: Effect on of ADP-induced human platelet aggregation at 10 uM. It counts as functional. The procedure, abridged:
as §2

Assay [10] addresses Proto-oncogene tyrosine-protein kinase Src (Homo sapiens) (UniProt P12931). The assay is described as follows: Inhibition of thrombin-induced pp60src activation in presence of catalase. The procedure, abridged: (§3)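 Platelets in HBS with 1 mM Ca2+ pretreated 30 min at 37 °C with 10 µM compound, alone or with 300 U/mL catalase (10 min). Sampled 10 s before and 60 s after 0.1 U/mL thrombin. SDS-PAGE and immunoblot with anti-phospho-c-Src Y416, reprobed for total pp60src. Densitometry as % of untreated resting cells; mean ± SEM, four experiments.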

Assay [11] relates to Platelet. In words: Reduction of thrombin-induced phosphotyrosine content in human platelets at 10 uM after 30 mins.
For assay [12], the system named is Platelet. In words: Effect on thrombin-induced human platelet aggregation in presence of catalase. It counts as functional. The essentials: (§4)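 Washed human platelets in HBS with 1 mM Ca2+. Treated with 10 µM compound for 30 min, plus either 300 U/mL catalase for 10 min or 100 µM colchicine for 2 h; controls received each agent alone or vehicle. Thrombin 0.1 U/mL at 37 °C, stirring at 1200 rpm. Lag time, % rate and % aggregation recorded; mean ± SEM, six determinations.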

The test system of assay [13] is Platelet. The assay is described as follows: Effect on thrombin-induced human platelet aggregation at 1.0 uM. The assay is classed as functional. The essentials: as §2
Assay [14] concerns Platelet. In words: Effect on thrombin-induced microtubular reorganization at 10 uM after 30 mins. It counts as functional, Homo sapiens. The essentials:
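Platelets pretreated with 10 µM compound for 30 min at 37 °C, then 0.1 U/mL thrombin for 1 min in HBS at 2 × 10^7 cells/mL. Fixed in an equal volume of ice-cold 3% formaldehyde in PBS for 10 min, permeabilized with 0.025% NP40, stained 30 min with 1 µM Oregon Green 488 paclitaxel. Fluorescence at ex 488/em 522 nm; n = 6.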

For assay [15], the target named is Tyrosine-protein kinase BTK (Homo sapiens) (UniProt Q06187). The assay is described as follows: Effect on thrombin-induced Btk activation at 10 uM after 30 mins. The procedure, abridged: (§5)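 Platelets in HBS with 1 mM Ca2+ held 30 min at 37 °C with 10 µM compound, alone or with 300 U/mL catalase (10 min). Samples taken 10 s before and 30 s after 0.1 U/mL thrombin, lysed in Laemmli buffer. Western blot for phospho-Btk Y223, reprobed for total Btk. Densitometry as % of resting control; mean ± SEM, four experiments.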

In assay [16] the test system is Platelet. In words: Effect on rate of thrombin-induced human platelet aggregation in presence of colchicine. It counts as functional. The procedure, abridged: as §4
The subject of assay [17] is Platelet. In words: Effect on thrombin-induced human platelet aggregation assessed as lag time in presence of colchicine. It counts as functional. The essentials: as §4
Assay [18] has as its system Platelet. In words: Effect on thrombin-induced human platelet aggregation assessed as lag time at 10 uM. It counts as functional. The procedure, abridged:
as §2

Assay [19] relates to Platelet. In words: Effect on thrombin-induced human platelet aggregation at 10 uM. It counts as functional. The procedure, abridged: as §2
In assay [20] the test system is Platelet. In words: Effect on thrombin-induced human platelet aggregation assessed as lag time in presence of catalase. It counts as functional. The procedure, abridged:
as §4

Assay [21] has as its target Tyrosine-protein kinase BTK (Homo sapiens) (UniProt Q06187). The assay is described as follows: Effect on thrombin-induced Btk activation in presence of catalase. The essentials:
as §5

The test system of assay [22] is Platelet. The assay is described as follows: Effect on rate of thrombin-induced human platelet aggregation at 10 uM. It counts as functional. The procedure, abridged:
as §2

Assay [23] concerns Platelet. The assay is described as follows: Effect on rate of thrombin-induced human platelet aggregation in presence of catalase. The assay is classed as functional. The essentials:
as §4

In assay [24] the target is Proto-oncogene tyrosine-protein kinase Src (Homo sapiens) (UniProt P12931). The assay is described as follows: Inhibition of thrombin-induced pp60src activation at 10 uM after 30 mins. The procedure, abridged:
as §3

Assay [25] deals with Platelet. In words: Effect on rate of ADP-induced human platelet aggregation at 10 uM. It counts as functional. The essentials:
as §2

Assay [26] concerns Platelet. The assay is described as follows: Effect on rate of thrombin-induced human platelet aggregation at 1.0 uM. It counts as functional. The essentials: as §2
The test system of assay [27] is Platelet. In words: Effect on thrombin-induced human platelet aggregation assessed as lag time at 1.0 uM. The assay is classed as functional. The procedure, abridged:
as §2

Assay [28] has as its system Platelet. The assay is described as follows: Effect on thrombin-induced human platelet aggregation in presence of colchicine. It counts as functional. The procedure, abridged:
as §4

Each structure is given as a SMILES string. The source made the active and inactive calls. The rule behind the calls is not given here.

Chain of Tyrosine-protein kinase BTK (Homo sapiens) (Q06187 whole entry): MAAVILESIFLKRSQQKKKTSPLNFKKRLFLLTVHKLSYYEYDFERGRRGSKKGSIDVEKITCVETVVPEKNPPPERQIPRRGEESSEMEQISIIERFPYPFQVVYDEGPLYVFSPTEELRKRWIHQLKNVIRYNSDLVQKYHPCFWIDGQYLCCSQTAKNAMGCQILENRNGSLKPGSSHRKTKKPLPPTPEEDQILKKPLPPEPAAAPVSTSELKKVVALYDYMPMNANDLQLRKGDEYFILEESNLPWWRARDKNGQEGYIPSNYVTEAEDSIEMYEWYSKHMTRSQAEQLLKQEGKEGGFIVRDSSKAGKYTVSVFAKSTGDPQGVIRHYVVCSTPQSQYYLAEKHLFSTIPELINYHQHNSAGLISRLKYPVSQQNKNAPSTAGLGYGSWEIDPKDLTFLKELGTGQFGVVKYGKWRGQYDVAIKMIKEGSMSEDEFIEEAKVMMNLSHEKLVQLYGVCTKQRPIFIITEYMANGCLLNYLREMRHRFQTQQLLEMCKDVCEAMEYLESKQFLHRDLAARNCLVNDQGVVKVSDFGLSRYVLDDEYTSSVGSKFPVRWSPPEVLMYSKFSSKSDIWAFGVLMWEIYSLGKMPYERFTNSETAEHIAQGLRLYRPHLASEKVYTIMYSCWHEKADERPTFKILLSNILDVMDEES
Chain of Proto-oncogene tyrosine-protein kinase Src (Homo sapiens) (P12931 2-536 limits assumed): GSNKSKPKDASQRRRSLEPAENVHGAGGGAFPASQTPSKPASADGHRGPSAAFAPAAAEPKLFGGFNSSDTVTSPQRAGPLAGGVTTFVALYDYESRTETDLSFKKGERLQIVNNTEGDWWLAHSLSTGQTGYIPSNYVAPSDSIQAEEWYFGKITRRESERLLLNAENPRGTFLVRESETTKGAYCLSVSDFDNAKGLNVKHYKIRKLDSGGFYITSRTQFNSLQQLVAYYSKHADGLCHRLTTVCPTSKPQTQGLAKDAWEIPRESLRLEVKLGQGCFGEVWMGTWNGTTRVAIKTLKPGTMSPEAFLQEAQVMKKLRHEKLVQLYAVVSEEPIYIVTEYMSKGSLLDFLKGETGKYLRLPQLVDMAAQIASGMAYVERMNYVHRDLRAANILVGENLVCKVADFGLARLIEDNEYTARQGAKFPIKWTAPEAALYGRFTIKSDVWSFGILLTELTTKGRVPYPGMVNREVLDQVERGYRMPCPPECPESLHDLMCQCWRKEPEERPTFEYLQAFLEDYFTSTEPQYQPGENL

Regarding `Cc1ccc(-c2nn(C(C)(C)C)c3ncnc(N)c23)cc1`, the Activity with Platelet [1] came out at 67.1%; with Platelet [3], 59.7%. The Time in the assay on Platelet [2] is given as 26.5 s.
For the molecule `COc1cc2c(c(OC)c1OC)-c1ccc(OC)c(=O)cc1[C@@H](NC(C)=O)CC2` [COLCHICINE], the Time with Platelet [4] came out at 9.3 s. Also, the Activity is 59% with Platelet [5] and 71.2% with Platelet [6].
As to `C/C(O)=C(\C#N)C(=O)Nc1cc(Br)ccc1Br`, the Activity in the assay with Platelet [1] came out at 68.7%; with Platelet [3], 66.3%. Further, in the assay on Platelet [2], the Time was found to be 24.3 s.
Consider `Oc1cc(O)c2c(c1)O[C@@]1(c3ccc(O)c(O)c3)Oc3cc(O)c4c(c3[C@@H]2[C@H]1O)O[C@H](c1ccc(O)c(O)c1)[C@H](O)[C@H]4c1c(O)cc(O)c2c1O[C@H](c1ccc(O)c(O)c1)[C@H](O)C2` [CINNAMTANNIN B1], for which the outcome with Platelet [7] was inactive. Further, the Time was 15.6 s with Platelet [8]; 9.2 s in the assay on Platelet [4]; 15 s with Platelet [17]; 10.6 s with Platelet [18]; 9.1 s in the assay on Platelet [20]; 9.8 s in the assay on Platelet [27]. Also, the Activity with Platelet [9] was found to be 9.5%; in the assay on Platelet [12], 77%; in the assay on Platelet [13] it was 80.6%; with Platelet [14], 15%; in [15], 50%; in the assay with Platelet [16] it was 40.3%. In addition, the Activity with Platelet [19] is 71.8%; in assay [21] it was 90%; with Platelet [22], 42.1%; with Platelet [23] it was 48.1%; in the assay with Platelet [5], 49%; with Platelet [25], 9%. The Activity was determined as 81.9% in the assay on Platelet [6], 43.7% in the assay with Platelet [26] and 74.6% with Platelet [28]. In addition, the result (in [10]; in the assay with Platelet [11]; in assay [24]) was Active.
